Activity calls are given as the source filed them. The rule behind the calls is not given here.
Columns and labels:
HCT-116 [1] = test: Cytotoxicity against human HCT116 cells after 48 hrs by MTT assay; assay type: functional; settings: HCT-116, 48 h
MCF7 [2] = test: Cytotoxicity against human MCF7 cells after 48 hrs by MTT assay; assay type: functional; settings: MCF7, 48 h
HCT-116 [3] = test: Induction of apoptosis in human HCT116 cells assessed as caspase-3 activation at GI50 after 24 hrs; assay type: functional, cell-based
Procedure, shortened: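 HCT-116 cells exposed for 24 h at the respective GI₅₀ or 5×GI₅₀ concentration, with a DMSO control, then assayed for caspase-3 activity. Data are mean ± s.d. of two independent experiments, and significance versus DMSO was set at p <0.05.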

HCT-116 [4] = test: Cell cycle arrest in human HCT116 cells assessed as accumulation at G2/M phase at 5 times GI50 after 24 hrs by […]PI staining-based flow cytometry; assay type: functional
HCT-116 [5] = test: Induction of apoptosis in human HCT116 cells assessed as early apoptosis cells at 5 times GI50 after 24 hrs by AnnexinV/PI staining-based flow cytometry; assay type: functional
Procedure, shortened: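 HCT-116 cells were treated for 24 h alongside a DMSO control, stained with annexin V/PI and analysed by flow cytometry. Early apoptotic cells were scored as AnnV+/PI−, and late apoptotic cells as AnnV+/PI+. Values are mean ± s.d.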

HCT-116 [6] = test: Induction of apoptosis in human HCT116 cells assessed as at 5 times GI50 after 24 hrs by AnnexinV/PI staining-based flow cytometry
HCT-116 [7] = test: Cell cycle arrest in human HCT116 cells at 5 times GI50 after 24 hrs by AnnexinV/PI staining-based flow cytometry; assay type: functional
CDK9/cyclin T1 = CDK9/cyclin T1 (Homo sapiens, UniProt P50750); test: Inhibition of CDK9/CyclinT1; assay type: protein-complex assay
HCT-116 [8] = test: Ratio of DRB GI50 to compound GI50 for human HCT116 cells; assay type: functional
MCF7 [9] = test: Ratio of DRB GI50 to compound GI50 for human MCF7 cells; assay type: functional
[10] = target: Cyclin-dependent kinase 9 (Homo sapiens) (UniProt P50750); test: Inhibition of CDK9-mediated phosphorylation of RNA polymerase 2 at Ser2 in human HCT116 cells after 24 hrs by Western blot analysis; assay type: cell-based; settings: HCT-116
Procedure, shortened: (§1)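 Western blot of HCT-116 cells after 24 h treatment across a concentration series, probing RNAPII CTD pSer-2 with β-actin as the internal loading control.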

[11] = target: Cyclin-dependent kinase 9 (Homo sapiens) (UniProt P50750); test: Inhibition of CDK9-mediated phosphorylation of RNA polymerase 2 at Ser2 in human HCT116 cells at GI50 after 24 hrs by Western blot analysis; assay type: cell-based; settings: HCT-116; procedure, shortened: as §1
[12] = target: Cyclin-dependent kinase 9 (Homo sapiens) (UniProt P50750); test: Inhibition of CDK9 in human HCT116 cells assessed as reduction in MDM2 protein level at GI50 after 24 hrs by Western blot analysis; assay type: cell-based; settings: HCT-116
[13] = target: Cyclin-dependent kinase 9 (Homo sapiens) (UniProt P50750); test: Inhibition of CDK9 in human HCT116 cells assessed as reduction in Mcl-1 protein level at GI50 after 24 hrs by Western blot analysis; assay type: cell-based; settings: HCT-116
[14] = target: Cyclin-dependent kinase 2/cyclin A (Homo sapiens) (UniProt P24941+P20248+P78396); test: Inhibition of CDK2/Cyclin A; assay type: protein-complex assay

Cyclin-dependent kinase 9 (Homo sapiens), sequence (P50750 whole entry): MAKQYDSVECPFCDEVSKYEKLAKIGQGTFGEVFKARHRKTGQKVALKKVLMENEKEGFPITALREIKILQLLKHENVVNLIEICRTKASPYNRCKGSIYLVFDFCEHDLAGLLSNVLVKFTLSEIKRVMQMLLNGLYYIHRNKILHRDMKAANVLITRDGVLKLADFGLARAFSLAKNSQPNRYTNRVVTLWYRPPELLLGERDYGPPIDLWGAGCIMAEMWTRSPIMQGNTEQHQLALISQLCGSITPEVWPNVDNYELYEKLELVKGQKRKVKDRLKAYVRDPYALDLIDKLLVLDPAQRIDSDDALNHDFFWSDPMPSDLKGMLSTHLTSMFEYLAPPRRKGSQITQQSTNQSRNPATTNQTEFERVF
CDK9/cyclin T1, sequence (O60563 whole entry): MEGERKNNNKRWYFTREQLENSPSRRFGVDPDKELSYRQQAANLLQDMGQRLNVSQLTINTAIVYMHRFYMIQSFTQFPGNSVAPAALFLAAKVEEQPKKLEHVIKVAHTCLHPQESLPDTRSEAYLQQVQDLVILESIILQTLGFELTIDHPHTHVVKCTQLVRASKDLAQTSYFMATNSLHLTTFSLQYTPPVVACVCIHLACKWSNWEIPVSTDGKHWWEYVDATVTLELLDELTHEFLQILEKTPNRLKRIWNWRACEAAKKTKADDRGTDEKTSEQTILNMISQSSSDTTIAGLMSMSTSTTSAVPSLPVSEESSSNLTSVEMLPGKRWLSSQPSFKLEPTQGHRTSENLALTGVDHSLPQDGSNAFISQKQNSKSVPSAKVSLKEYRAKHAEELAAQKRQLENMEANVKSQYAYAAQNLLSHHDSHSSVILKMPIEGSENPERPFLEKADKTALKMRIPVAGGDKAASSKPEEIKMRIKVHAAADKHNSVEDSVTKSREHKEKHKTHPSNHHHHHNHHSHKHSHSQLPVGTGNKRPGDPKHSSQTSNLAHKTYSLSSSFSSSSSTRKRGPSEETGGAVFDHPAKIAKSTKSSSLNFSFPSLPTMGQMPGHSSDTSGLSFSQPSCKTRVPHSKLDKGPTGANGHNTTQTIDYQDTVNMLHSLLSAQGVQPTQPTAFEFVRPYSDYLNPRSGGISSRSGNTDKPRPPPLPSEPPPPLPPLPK
CDK9/cyclin T1, sequence (P50750 whole entry): as the sequence (P50750 whole entry) above

## FC(F)(F)c1nc2cc(Cl)c(Cl)cc2n1CC1CC1
HCT-116 [1]
  GI50: 61.3 µM
MCF7 [2]
  GI50: 60.2 µM

## O=[N+]([O-])c1cccc(Cn2c(C(F)(F)F)nc3cc(Cl)c(Cl)cc32)c1
HCT-116 [1]
  GI50: 22.8 µM
MCF7 [2]
  GI50: 60 µM

## C=CCn1c(C(F)(F)F)nc2cc(Cl)c(Cl)cc21
HCT-116 [1]
  GI50: 89.2 µM
MCF7 [2]
  GI50: 87 µM

## Nc1ccccc1Cn1c(C(F)(F)F)nc2cc(Cl)c(Cl)cc21
HCT-116 [1]
  GI50: 26.1 µM
MCF7 [2]
  GI50: 55.6 µM

## Clc1cc2nc(-c3ccccc3Cl)[nH]c2cc1Cl
HCT-116 [1]
  GI50: 23 µM
MCF7 [2]
  GI50: 22 µM

## FC(F)(F)c1cccc(Cn2c(C(F)(F)F)nc3cc(Cl)c(Cl)cc32)c1
HCT-116 [1]
  GI50: 50.5 µM
MCF7 [2]
  GI50: 68 µM

## FC(F)(F)c1ccc(Cn2c(C(F)(F)F)nc3cc(Cl)c(Cl)cc32)cc1
HCT-116 [1]
  GI50: 19 µM
MCF7 [2]
  GI50: 17 µM

## OC[C@H]1O[C@@H](n2cnc3cc(Cl)c(Cl)cc32)[C@H](O)[C@@H]1O [DICHLORORIBOBENZIMIDAZOLE]
HCT-116 [3]
  Activity: Active
HCT-116 [4]
  Activity: Active
HCT-116 [1]
  GI50: 25 µM
HCT-116 [5]
  Activity: 20%
MCF7 [2]
  GI50: 36 µM

## COc1cc2ncn([C@@H]3O[C@H](CO)[C@@H](O)[C@H]3O)c2cc1OC
HCT-116 [1]
  GI50: > 100 µM
MCF7 [2]
  GI50: > 100 µM

## Clc1cc2nc[nH]c2cc1Cl
HCT-116 [1]
  GI50: 66 µM
MCF7 [2]
  GI50: 73 µM

## OC[C@H]1O[C@@H](n2cnc3cc(F)c(F)cc32)[C@H](O)[C@@H]1O
HCT-116 [1]
  GI50: 67 µM
MCF7 [2]
  GI50: 57.9 µM

## CS(=O)(=O)c1nc2cc(Cl)c(Cl)cc2n1C1CCCC1
HCT-116 [6]
  Activity: <7%
HCT-116 [7]
  Activity: inactive
CDK9/cyclin T1
  Ki: > 5 µM
HCT-116 [3]
  Activity: Active
HCT-116 [1]
  GI50: 0.6 µM
MCF7 [2]
  GI50: 0.6 µM

## O=[N+]([O-])c1ccc(Cn2c(C(F)(F)F)nc3cc(Cl)c(Cl)cc32)cc1
HCT-116 [1]
  GI50: 81.6 µM
MCF7 [2]
  GI50: 97.3 µM

## CC(C)n1c(C(F)(F)F)nc2cc(Cl)c(Cl)cc21
HCT-116 [1]
  GI50: 81.9 µM
MCF7 [2]
  GI50: 70.5 µM

## FC(F)(F)c1nc2cc(Cl)c(Cl)cc2[nH]1
HCT-116 [8]
  RatioGI50: 3.5
HCT-116 [1]
  GI50: 7 µM
MCF7 [9]
  RatioGI50: 6
MCF7 [2]
  GI50: 6 µM

## CSc1nc2cc(Cl)c(Cl)cc2n1C1CCCC1
CDK9/cyclin T1
  Ki: > 5 µM
HCT-116 [1]
  GI50: 2.9 µM
MCF7 [2]
  GI50: 3.9 µM

## Cc1cc2nc(C(F)(F)F)[nH]c2cc1C
HCT-116 [1]
  GI50: 56 µM
MCF7 [2]
  GI50: 17 µM

## O=[N+]([O-])c1ccccc1Cn1c(C(F)(F)F)nc2cc(Cl)c(Cl)cc21
HCT-116 [1]
  GI50: 5.9 µM
MCF7 [2]
  GI50: 1.5 µM

## CCc1nc2cc(Cl)c(Cl)cc2[nH]1
HCT-116 [1]
  GI50: 46 µM
MCF7 [2]
  GI50: 48 µM

## Cc1cc2nc[nH]c2cc1C [DIMEDAZOL]
HCT-116 [1]
  GI50: 51 µM
MCF7 [2]
  GI50: 20 µM

## CCc1nc2cc(Cl)c(Cl)cc2n1C1CCCC1
HCT-116 [1]
  GI50: 38 µM
MCF7 [2]
  GI50: 52 µM

## FC(F)(F)c1nc2cc(Cl)c(Cl)cc2n1C1CCCC1
HCT-116 [1]
  GI50: 22 µM
MCF7 [2]
  GI50: 21 µM

## FC(F)(F)c1nc2cc(Cl)c(Cl)cc2n1Cc1ccccc1
HCT-116 [1]
  GI50: 8.6 µM
MCF7 [2]
  GI50: 8.7 µM

## CCc1nc2ccccc2n1[C@@H]1O[C@H](CO)[C@@H](O)[C@H]1O
HCT-116 [1]
  GI50: 70.6 µM
MCF7 [2]
  GI50: 71.3 µM

## Nc1cccc(Cn2c(C(F)(F)F)nc3cc(Cl)c(Cl)cc32)c1
HCT-116 [1]
  GI50: 22.6 µM
MCF7 [2]
  GI50: 77.5 µM

## C[S+]([O-])c1nc2cc(Cl)c(Cl)cc2n1C1CCCC1 (stereo not drawn)
HCT-116 [6]
  Activity: <7%
HCT-116 [7]
  Activity: inactive
CDK9/cyclin T1
  Ki: > 5 µM
HCT-116 [3]
  Activity: Active
HCT-116 [1]
  GI50: 0.5 µM
MCF7 [2]
  GI50: 0.5 µM

## Fc1ccccc1-c1nc2cc(Cl)c(Cl)cc2[nH]1
HCT-116 [1]
  GI50: 56.5 µM
MCF7 [2]
  GI50: 47.5 µM

## Cc1nc2cc(Cl)c(Cl)cc2[nH]1
HCT-116 [1]
  GI50: 51 µM
MCF7 [2]
  GI50: 28 µM

## Cc1nc2cc(Cl)c(Cl)cc2n1C1CCCC1
[10]
  inhibition: Dose-dependent effect
[11]
  inhibition: Active
HCT-116 [7]
  Activity: inactive
CDK9/cyclin T1
  Ki: 1.51 µM
HCT-116 [3]
  Activity: Active
HCT-116 [1]
  GI50: 13 µM
HCT-116 [5]
  Activity: >17%
[12]
  inhibition: Active
[13]
  inhibition: Active
MCF7 [2]
  GI50: 40 µM
[14]
  inhibition: inactive

## CC(C)c1nc2cc(Cl)c(Cl)cc2n1C1CCCC1
CDK9/cyclin T1
  Ki: 3.33 µM
HCT-116 [1]
  GI50: 9 µM
MCF7 [2]
  GI50: 43 µM
[14]
  inhibition: inactive

## CCn1c(C(F)(F)F)nc2cc(Cl)c(Cl)cc21
HCT-116 [1]
  GI50: 95.3 µM
MCF7 [2]
  GI50: 72.9 µM

## Cn1c(C(F)(F)F)nc2cc(Cl)c(Cl)cc21
HCT-116 [1]
  GI50: 56 µM
MCF7 [2]
  GI50: 39 µM

## CC(C)c1nc2cc(Cl)c(Cl)cc2[nH]1
HCT-116 [1]
  GI50: 52 µM
MCF7 [2]
  GI50: 57 µM

## Clc1cc2ncn(C3CCCC3)c2cc1Cl
HCT-116 [1]
  GI50: 37 µM
MCF7 [2]
  GI50: 42 µM

From ChEMBL document CHEMBL1944568, “Synthesis and biological evaluation of benzo[d]imidazole derivatives as potential anti-cancer agents” (Bioorg Med Chem Lett, 2012)
